Tests used:
[1] = biological target: T1, Macrophage migration inhibitory factor (Homo sapiens) (UniProt P14174); assay: Inhibitory activity against macrophage migration inhibitory factor tautomerase (MIF) at a concentration of 0.5 mM
T1 sequence (whole entry): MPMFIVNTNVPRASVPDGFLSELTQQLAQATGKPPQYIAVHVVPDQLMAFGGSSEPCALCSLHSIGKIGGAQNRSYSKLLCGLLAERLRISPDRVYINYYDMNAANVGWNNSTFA
Summary of the method: (§1)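 Recombinant human MIF expressed in E. coli. The substrate is L-dopachrome methyl ester, generated by oxidizing 10 mM precursor stocks in 10 mM sodium phosphate, pH 6.0, with sodium periodate for 10 min, then quenching with methionine. Final substrate is 0.5 mM, with test compound at the stated concentration. The reaction starts on adding MIF from a 20 mg/mL stock. Percent inhibition is taken from the absorbance decrease at 475 nm over 1 min.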

[2] = biological target: T1, Macrophage migration inhibitory factor (Homo sapiens); assay: Inhibitory activity against macrophage migration inhibitory factor tautomerase (MIF) at a concentration of 0.06 mM; summary of the method: as §1
[3] = biological target: T1, Macrophage migration inhibitory factor (Homo sapiens); assay: Inhibitory activity against macrophage migration inhibitory factor tautomerase (MIF) at a concentration of 0.125 mM; summary of the method: as §1
[4] = biological target: T1, Macrophage migration inhibitory factor (Homo sapiens); assay: Inhibitory activity against macrophage migration inhibitory factor tautomerase (MIF) at a concentration of 0.25 mM; summary of the method: as §1
[5] = biological target: T1, Macrophage migration inhibitory factor (Homo sapiens); assay: Inhibitory activity against macrophage migration inhibitory factor tautomerase (MIF) at a concentration of 0.02 mM; summary of the method: as §1

Row | Compound | inhibition [1] [%] | inhibition [2] [%] | inhibition [3] [%] | inhibition [4] [%] | inhibition [5] [%]
1 | COC(=O)[C@]1(C)CC2=CC(=O)C(O)=CC2=N1 | 45 |  |  |  | 
2 | CCOC(=O)/C=C/C1=CC(O)C(O)=CC1 (stereo not drawn) | 0 |  |  |  | 
3 | C[C@@]1(C(=O)O)CC2=CC(=O)C(O)=CC2=N1 | 29 |  |  |  | 
4 | CCCC(C(N)=O)C1=CC(O)C(O)=CC1 (stereo not drawn) | 0 |  |  |  | 
5 | COC(=O)C1(C)CC2=CC(=O)C(O)=CC2=N1 (racemic) | 34 |  |  |  | 

Next, values leading:

Row | inhibition [1] [%] | inhibition [2] [%] | inhibition [3] [%] | inhibition [4] [%] | inhibition [5] [%] | Compound
6 | 92 | 22 | 54 | 88 |  | CC1N=C2C=C(O)C(=O)C=C2C1O (stereo not drawn)
7 | 98 |  | 54 | 79 | 21 | C[N+]1=C2C=C(O)C(=O)C=C2C(O)C1 (stereo not drawn)
8 | 100 | 9 | 41 | 98 |  | O=C1C=C2C(=NC(C(=O)O)C2O)C=C1O (stereo not drawn)
9 | 35 |  |  |  |  | CC1(C(=O)O)CC2=CC(=O)C(O)=CC2=N1 (racemic)

Source: ChEMBL document CHEMBL1131879, “Inhibition of macrophage migration inhibitory factor (MIF) tautomerase activity by dopachrome analogs” (Bioorg Med Chem Lett, 1999)
